Data reported in the EternaBench riboswitch data.

Test system: MS2 coat protein
Assay: apparent Kd, MS2 coat protein; higher = weaker binding; RNA-MaP array; FMN 200 µM where present
Procedure, shortened: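 In 100 mM Tris-HCl pH 7.5, 80 mM KCl, 4 mM MgCl2, BSA, DTT, yeast tRNA and Tween-20, SNAP-549-labelled MS2 coat protein was titrated from 0.7 or 1.5 nM, doubling to 3 µM, over designs transcribed by stalled E. coli RNA polymerase on Illumina sequencing-chip clusters. This was done first without ligand, then with ligand held constant. After green signal was normalised to red-channel RNA signal and control-cluster median Fmax, the apparent Kd was taken as the median of filtered per-cluster binding-curve fits.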

[1] = designed as: OFF switch for flavin mononucleotide, no ligand
[2] = ligand present: flavin mononucleotide, designed as: OFF switch for flavin mononucleotide
[3] = designed as: ON switch for flavin mononucleotide, no ligand
[4] = ligand present: flavin mononucleotide, designed as: ON switch for flavin mononucleotide

Sequence | apparent Kd [1] [nM] | apparent Kd [2] [nM] | apparent Kd [3] [nM] | apparent Kd [4] [nM]
ACUGUUUGAUUCCUCUUUUACAUGAGGAUCACCCAUGUUAUCGAGGAUAUGCAUUAGAGUGUUUAGCAGAAGGCGAUGUAAUUG | 6.51 | 20.8 | – | –
ACUUAGUACAAUUUAGAUCUACAUGAGGAUCACCCAUGUACUGAGGAUAUCAGCUCGAAUAGAGCUGAGAAGGCAGAAGUACUU | – | – | 245 | 53.5
ACUUCACAUGAGGAUCACCCAUGUCAGGAUAUCCAGCACUAGCAGGCUCGCUCUUGAAGGAGAAGGGACGGGUA | 46.1 | 54.6 | – | –
ACUUCACAUGAGGAUCACCCAUGUCAGGCCGGACUAGGAUAUUAUCAUGCAGCGUAACAGUGAGAAGGAGUUGGAU | – | – | 91.2 | 89.3
AGAAAACAGGAGAAGGGCCCACGUGAACCUCCAUAUCUGCGAAACAUGAGGAUCACCCAUGUGAGGCAGGAUAUCCAAUUACUU | 9.32 | 38.7 | – | –
AGAAACUACGAGAAGGACAAAACCGGUGCCGCAAACAUGAGGAUCACCCAUGUAGGAUAUCGUAGUUUCAGGAUCGUGAGAUCA | 9.2 | 31.2 | – | –
AGAAACUACGAGAAGGACAUGAGGAUCACCCAUGUUUCCACUUAGUGGCAUGUAGGAUAUCGUAGUUUCAGGAUCGUGAGAUCA | 5.58 | 16.6 | – | –
AGAAACUACGAGAAGGACAUGUGGUCCUUCAAUUACAUGAGGAUCACCCAUGUAGGAUAUCGUAGUUUCAGGAUCGUGAGAUCA | 12.7 | 3.81 | – | –
AGAAACUACGAGAAGGACAUGUGGUCCUUCAGUUACAUGAGGAUCACCCAUGUAGGAUAUCGUAGUUUCAGGAUCGUGAGAUCG | 40.4 | 20.4 | – | –
AGAAAGUCAGGAUAUCGAAGGUAGUGGAGAGGAGUGUGGUACGAGAAGGGACAUGAGGAUCACCCAUGUAGGAG | 34.1 | 31.4 | – | –
AGAACGUCAGGAUAUCCAACAACAAGUAAAUAGAGAAGAAGGGAGAAGGGACAUGAGGAUCACCCAUGUAAGAA | 51.4 | 45.9 | – | –
AGAAGGCUACAGAAGGGACACACACGGUGGGAGUCAGGAUAUGUAGUGAAAACGUUACAUGAGGAUCACCCAUGUAGACCUUCC | – | – | 141 | 18.4
AGAAUUGGUAGAUAAAAGGUCACACAGGAUAUACUCCCAACAUGAGGAUCACCCAUGUACUGGCGGUAGAAGGGUGGGAUCCUC | – | – | 33.6 | 8.52
AGAGAAUAGGUAGGAUAUCUUAAUAGAAAGAAUAGAGAAGGACCACAUGAGGAUCACCCAUGUGAUGUCUUGAGACUACAUGGU | 16.4 | 19.4 | – | –
AGAGACCUCACAGGAUAUGCUGGACUUUGUCCAGCAGAAGGGUGAAAACAUGAGGAUCACCCAUGUAUGGUCUCCAAAUUUAAC | – | – | 187 | 12.7
AGAGCCUCGUGAGGAUAUACAUGAGGAUCACCCAUGUAAAUGGAAUAACGGAGGAAACUCCGAAUGUAGAAGGCACGAGGCUCA | 79.9 | 966 | – | –
AGAGUGUGAGGAUAUAUGGUAAAAGUGAAGAGAGAGGAGGAGUAGAAGGUACAUGAGGAUCACCCAUGUUUGGA | 42.8 | 36.7 | – | –
AGAUCAACCACAGGAUAUGGCUAGCAUAGCUAGCCAGAAGGGUGGUCGUAUCCAUGUAAAUACAUGAGGAUCACCCAUGUAUCC | – | – | 220 | 119
AGAUGACAAAGUCAUCUCUGACGGACAUGAGGAUCACCCAUGUAGGAUAUGCUACUCAAAGAGUAGCAGAAGGACAUGUGUCUU | 33.5 | 173 | – | –

Sequence | apparent Kd [1] [nM] | apparent Kd [2] [nM] | apparent Kd [3] [nM] | apparent Kd [4] [nM]
AGAUGACAUGUAGGAUAUCGAGGCCUGAGGCCUCGAGAAGGACAUGAGGAUCACCCAUGUUUGCCGAGCAUGGAAUCCCGCACU | 29.1 | 205 | – | –
AGAUGUACCUAGGAUAUCCGUCUUAUUGGACUAGGAGAAGGAGGUACAUGAGGAUCACCCAUGUAUGACUCCUG | 11.5 | 14 | – | –
AGAUUUCAUGAGGAUAUCGUAUUAGAUUUAUUGCGAGAAGGCAUGACAUGAGGAUCACCCAUGUAGUGUUGGUU | 49.3 | 96.6 | – | –
AGCAACAUGAGGAUCACCCAUGUUGGUUCGAAAACGGACUCACAGGAUAUGCGGCGUAAUCGCUCGCAGAAGGGUGCGUCCUCA | – | – | 14.1 | 25.6
AGCACGAAAGUGCAACGAUGUACGAGAAGGACAUGAGGAUCACCCAUGUAGCAGUAACUGCAAAUGUAGGAUAUCGUACAUCGA | 6.54 | 14.7 | – | –
AGCAGACGAGGAUAUAGAUGGAAUGACAUGAGGAUCACCCAUGUGAUCGAUCUAUUUGAUUUAGAAGGUGUCUGCU | 12.5 | 15.1 | – | –
AGCAUCUGAGGAUAUACUGGGUAUGGAAGGCGAAGGGCCAGACAUGAGGAUCACCCAUGUAGAAGGCAGUUUGC | 79.3 | 32.9 | – | –
AGCAUGUAAGGAUAUGUAACGCGGCGUUCAUUCGUCGUCCCACAGAAGGUACAUGAGGAUCACCCAUGUGCUCC | 42 | 77.7 | – | –
AGCCGAAGCGCAGGAUAUACAUGUAUACAUGAGGAUCACCCAUGUAGCAACACGUGGUAGUGAUUGUAGAAGGGUGCUCGGCGC | – | – | 32.8 | 30
AGCUACGUUUCGUAGCAGUGUCAUCGAGAAGGCCCUGACAUGAGGAUCACCCAUGUUGUUACAUGGGAGGAUAUCGAUGAUACA | – | – | 12.6 | 4.9
AGCUACGUUUCGUAGCAGUGUCAUCGAGAAGGCCUCAUUACAUGAGGAUCACCCAUGUAAGCAUGGGAGGAUAUCGAUGAUACA | – | – | 36.5 | 15.6
AGCUGGAGAGGAUAUACGUAGGUAAAAAAAGUCUGAUAACUACAUGAGGAUCACCCAUGUAGAAGGCUCUGGCA | 16 | 43.8 | – | –
AGCUGGUGACAGCAUCCAUCAAAACAUGAGGAUCACCCAUGUAGAAGGCUGUACGGUUACCGUACAGAGGAUAUACAAUGAUGG | 7.61 | 9.36 | – | –
AGCUGGUGACAGCAUCCAUCUUAACAUGAGGAUCACCCAUGUAGAAGGCUGUACGGUUACCGUACAGAGGAUAUACAUAGAUGG | 7.95 | – | – | –
AGCUGUGGCCGAGGAUAUACAUCCUUUAUAAAACCGAAAUAUAAUCGGACAUGAGGAUCACCCAUGUAGAAGGCGGUCUCAGCA | 51.4 | 702 | – | –
AGCUGUGGCCGAGGAUAUCACGAACCAUGGAAAACCAUGGAAAUUCUACAUGAGGAUCACCCAUGUGAGAAGGCGGUCUCAGCA | 18.1 | 17.2 | – | –
AGGAACAUGAGGAUCACCCAUGUUAGAGACCUCAUGCGAUGUAGAAGGAUAAUCCGAGAAGAGGUAUAGGAUAUACAUGAGAAA | 208 | 171 | – | –
AGGAAGUUAGGAUAUGCUGCUCGUCACUUGCGUGAUGAGUAGCAGAAGGGACAUGAGGAUCACCCAUGUAAAAA | 44.2 | 22.7 | – | –
AGGACGGGUAAGAAGGCGUUCUCACAUGAGGAUCACCCAUGUCGAAGGAUGAGGAUAUUGGCCGAGGGUGGCGUUUUGUGACGA | – | – | 30.9 | 9.35

Sequence | apparent Kd [1] [nM] | apparent Kd [2] [nM] | apparent Kd [3] [nM] | apparent Kd [4] [nM]
AGGAGGUCAGGAUAUGCAUGGCGGGACUUGCGUCGUGGCGUGCAGAAGGGACAUGAGGAUCACCCAUGUGGAGG | 125 | 181 | – | –
AGGAGGUCAGGAUAUGCUGCUCGUCACUUGCGUGAUGAGUAGCAGAAGGGACAUGAGGAUCACCCAUGUAAAUA | 48.7 | 86.7 | – | –
AGGAGGUUAGGAUAUGCUGCUCGUCACUUGCGUGAUGAGUAGCAGAAGGGACAUGAGGAUCACCCAUGUAAAGA | 43.1 | 27.7 | – | –
AGGCAGCAAGGAUAUACAUAAUUCCUACAAGUCAGCAUAGGACAUGAGGAUCACCCAUGUAGAAGGUGCAAAGA | 24.1 | 46.3 | – | –
AGGCGAGUAGGAUAUGCGUAUUUACGGGAAAGCUGGAUGAUACAUGAGGAUCACCCAUGUAGAAGGGCUCUGAA | 19.2 | 15.3 | – | –
AGGUAGUCAGGAUAUUAUUUUUAGCGGGAUAACGCUGAGGGUGAGAAGGGACAUGAGGAUCACCCAUGUUUUGA | 258 | 191 | – | –
AGGUCGAGUGUGAGGAUAUUGACCGGACGACCCAUCGAGAAGGCACAUGAGGAUCACCCAUGUGAUUCAGCUCA | 15 | 17.1 | – | –
AGGUGAAAUGUAGGAUAUGGAAAUAAAUUUUAACCAGAAGGACAUGAGGAUCACCCAUGUGAUAGAGAGUUAUUUAUAACUCCA | 13.9 | 95.9 | – | –
AGGUGACAUGAGGAUCACCCAUGUCAGGAUAUAUACACUGCCGGCGUGACGCCGGCAGAUAGAAGGGACAAAAU | 15.9 | 18.4 | – | –
AGGUGGUGUGGAAAGGAUAUACGGUUGAGGACAUGAGGAUCACCCAUGUGGUAGAGGACGUGAGUGUAGAAGGUUCGGGAUUGGU | – | – | 74.9 | 52.1
AGUACAUCAGGAUAUACAUGAAAGAUCAUCAUGACCUUUCUACAUGAGGAUCACCCAUGUAGAAGGGAUGUACA | 20.2 | 38 | – | –
AGUACUACAGGAUAUACGAGGGAGGUCCACGUGACCCUUUUACAUGAGGAUCACCCAUGUAGAAGGGUAGUACA | 23.3 | 26.8 | – | –
AGUACUCAAAGAGUACGCGUAAGCACAUGAGGAUCACCCAUGUAGGAUAUGCUACUCAAAGAGUAGUAGAAGGACAUAUACCUC | 5.2 | 6.34 | – | –
AGUAGAUCAGGAUAUACGUGAAAGGUCAAAGUGUCACUACUACAUGAGGAUCACCCAUGUAGAAGGGAUCUACA | 16.4 | 29.3 | – | –
AGUAUACAUGAGGAUCACCCAUGUCAGUAACUGACAGGAUAUGCGUUGCAUCACUGUAAUGCAGAAGGGUCUUGUA | – | – | 507 | 115
AGUAUGUACGCAGGAUAUACAUGAGGAUCACCCAUGUGGAACAGUGUAGUACUAGUUGAUCCUCAGUAGAAGGGCGGCCGAAUA | 49.3 | 62.6 | – | –
AGUCAUACAGGAUAUACAUGAGGAUCACCCAUGUAAAUCCUACAUGGGUGAUCCUCAUGUAGAAGGGUAUGACA | 11.7 | 10.4 | – | –
AGUCCACAUGAGGAUCACCCAUGUGAGGAUAUCGAUGUCCCAGGGCGGGUGCGGGACUCGAGAAGGCACUAGGU | 34.5 | 110 | – | –
